In ChEMBL document CHEMBL3822375, “Preclinical Characterization of 3β-(N-Acetyl l-cysteine methyl ester)-2aβ,3-dihydrogaliellalactone (GPA512), a Prodrug of a Direct STAT3 Inhibitor for the Treatment of Prostate Cancer” (J Med Chem, 2016):
Converted amounts (≈) assume the structure as drawn. Values belong to the molecule of their own block, whether it stands above or below them. The source made the active and inactive calls. The rule behind the calls is not given here.

Key:
[1] = Chemical stability of the compound in phosphate buffer saline assessed as half life at 10 uM at pH 7.4 by LC-MS/MS analysis; format: physicochemical; details: phosphate buffered saline
Procedure, shortened: (§1)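 Compound diluted from DMSO (or methanol) stock to 10 µM, 2% solvent final, n=2. Matrix was 0.1 M PBS pH 7.4, or […] HCl with 2 mg/mL NaCl adjusted to pH 1.2. Mixed on a shaker; sampled at nominal 5, 15, 30 and 60 min plus T=0. LC-MS/MS with internal standard; % remaining relative to T=0. Formation of parent also monitored.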

[2] = Antiproliferative activity against human DU145 cells after 72 hrs by WST-1 proliferation assay; format: functional, cell-based; details: DU-145, 72 h
Procedure, shortened: (§2)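 Cells in RPMI-1640 (DU145, LNCaP, LNCaP-IL6+) or HAM's F-12 (PC3) with 10% FBS. DU145 and LNCaP-IL6+ seeded at 2 000 cells/well, LNCaP and PC3 at 5 000 cells/well, adhered 24 h, then exposed to compound for 72 h. WST-1 absorbance read at 450 nm with 630 nm reference. Background subtracted; expressed as percent of untreated cells.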

[3] = Half life of compound in acidic buffer at pH 1.2 at 10 uM by LC-MS analysis; format: physicochemical; procedure, shortened: as §1
Mus musculus [4] = experiment: Cmax in mouse plasma assessed as galiellalactone level at 10 mg/kg, po by LC-MS/MS analysis; format: ADME, organism-based; design: dose 10 mg/kg, route oral; details: in vivo
Procedure, shortened: (§3)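 Single dose to mice; oral, iv or ip as listed, in 5% DMSO/50 mM citrate buffer pH 4.0 (dosing solutions 0.5, 2 or 5 mg/mL). Oral dosing at 20 mL/kg. Terminal blood under barbiturate anaesthesia at eight time-points to 8 h, n=3 mice per time-point, EDTA plasma. Acetonitrile precipitation with internal standard, LC-MS/MS against plasma calibration lines. Non-compartmental analysis on mean data, trapezoidal AUC.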

Mus musculus [5] = experiment: Tmax in mouse plasma assessed as galiellalactone level at 10 mg/kg, po by LC-MS/MS analysis; format: ADME, organism-based; details: in vivo
Mus musculus [6] = experiment: Apparent half life in mouse plasma assessed as galiellalactone level at 10 mg/kg, po by LC-MS/MS analysis; format: ADME, organism-based; details: in vivo; procedure, shortened: as §3
Mus musculus [7] = experiment: AUC (0 to t) in mouse plasma assessed as galiellalactone level at 10 mg/kg, po by LC-MS/MS analysis; format: ADME, organism-based; details: in vivo; procedure, shortened: as §3
Mus musculus [8] = experiment: AUC (0 to infinity) in mouse plasma assessed as galiellalactone level at 10 mg/kg, po by LC-MS/MS analysis; format: ADME, organism-based; design: dose 10 mg/kg, route oral, time infinity; details: in vivo; procedure, shortened: as §3
[9] = Solubility of the compound in phosphate buffer saline at pH 7.4 by LC-MS analysis; format: physicochemical; details: phosphate buffered saline
[10] = Half life in mouse plasma at 5 uM by LC-MS/MS analysis; format: ADME, cell-free
Procedure, shortened: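 Plasma of each species incubated at 37 °C with compound at 5 µM initial, 1% DMSO, n=2. Simvastatin and eucatropine run as controls. Aliquots taken at 0, 5, 15, 30 and 60 min and quenched with acetonitrile containing internal standard, then analysed by LC-MS/MS.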

[11] = Apparent permeability from apical to basolateral side in human Caco2 cells at 20 uM measured after 120 mins by UPLC-MS/MS analysis; format: ADME, cell-based; details: Caco-2
Procedure, shortened: (§4)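 Caco-2 monolayers in Hanks' balanced salt solution with 10 mM Hepes, pH 7.4. Apical and basolateral transport measured at 20 µM test item. Both compartments sampled at 0, 60 and 120 min and analysed by UPLC-MS/MS.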

[12] = Efflux ratio of apparent permeability across apical to basolateral side over basolateral to apical side in human Caco2 cells at 20 uM measured after 120 mins by UPLC-MS/MS analysis; format: ADME, cell-based; details: caco-2, 2 h; procedure, shortened: as §4
[13] = Drug metabolism in S9 intestinal fraction (unknown origin) assessed as glutathione conjugate formation; format: ADME
[14] = Metabolic stability in mouse hepatocytes assessed as compound disappearance measured after 2 hrs by LC-MS/MS analysis; format: ADME, cell-based, Hepatocyte; details: read-out: Drug degradation
Procedure, shortened: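 Cryopreserved mouse hepatocytes incubated with an initial 10 µM test item (DMSO stock) in Celsis InVitro HI medium, pH 7.4, 37 °C. Cell viability checked by Trypan blue. Sampled at 0 and 120 min and stopped with an equal volume of acetonitrile. Analysed by UPLC/Q-TOF-MS.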

[15] = Apparent half life in mouse plasma at 10 mg/kg, po by LC-MS/MS analysis; format: ADME, organism-based; details: read-out: t1/2(app); procedure, shortened: as §3
Mus musculus [16] = experiment: AUC (0 to t) in mouse plasma at 10 mg/kg, po by LC-MS/MS analysis; format: ADME, organism-based; details: in vivo; procedure, shortened: as §3
Mus musculus [17] = experiment: AUC (0 to infinity) in mouse plasma at 10 mg/kg, po by LC-MS/MS analysis; format: ADME, organism-based; design: dose 10 mg/kg, route oral, time infinity; details: in vivo; procedure, shortened: as §3
[18] = Cmax in mouse plasma at 1.25 mg/kg, iv by LC-MS/MS analysis; format: ADME, organism-based; design: dose 1.25 mg/kg, route intravenous; procedure, shortened: as §3
[19] = Tmax in mouse plasma at 1.25 mg/kg, iv by LC-MS/MS analysis; format: ADME, organism-based
[20] = Apparent half life in mouse plasma at 1.25 mg/kg, iv by LC-MS/MS analysis; format: ADME, organism-based; details: read-out: t1/2(app); procedure, shortened: as §3
[21] = Clearance in mouse plasma at 1.25 mg/kg, iv by LC-MS/MS analysis; format: ADME, organism-based; procedure, shortened: as §3
[22] = Volume of distribution in mouse plasma at 1.25 mg/kg, iv by LC-MS/MS analysis; format: ADME, organism-based
Mus musculus [23] = experiment: AUC (0 to t) in mouse plasma at 1.25 mg/kg, iv by LC-MS/MS analysis; format: ADME, organism-based; details: in vivo; procedure, shortened: as §3
Mus musculus [24] = experiment: AUC (0 to infinity) in mouse plasma at 1.25 mg/kg, iv by LC-MS/MS analysis; format: ADME, organism-based; design: dose 1.25 mg/kg, time infinity, route intravenous; details: in vivo; procedure, shortened: as §3
[25] = Cmax in mouse plasma at 5 mg/kg, ip by LC-MS/MS analysis; format: ADME, organism-based; design: dose 5 mg/kg, route intraperitoneal; procedure, shortened: as §3
[26] = Tmax in mouse plasma at 5 mg/kg, ip by LC-MS/MS analysis; format: ADME, organism-based
[27] = Apparent half life in mouse plasma at 5 mg/kg, ip; format: ADME, organism-based
Mus musculus [28] = experiment: AUC (0 to t) in mouse plasma at 5 mg/kg, ip by LC-MS/MS analysis; format: ADME, organism-based; details: in vivo; procedure, shortened: as §3
Mus musculus [29] = experiment: AUC (0 to infinity) in mouse plasma at 5 mg/kg, ip by LC-MS/MS analysis; format: ADME, organism-based; design: dose 5 mg/kg, route intraperitoneal, time infinity; details: in vivo; procedure, shortened: as §3
DU-145 [30] = experiment: Antiproliferative activity against human DU145 cells expressing pSTAT3 at 3 uM after 72 hrs by WST-1 proliferation assay; format: functional, cell-based; procedure, shortened: as §2
DU-145 [31] = experiment: Cytotoxicity against human DU145 cells expressing pSTAT3 assessed as inhibition of cell viability at 3 uM after 72 hrs by WST-1 proliferation assay; format: functional, cell-based; procedure, shortened: as §2
LNCaP [32] = experiment: Antiproliferative activity against human LNCAP cells expressing IL6 and pSTAT3 at 3 uM after 72 hrs by WST-1 proliferation assay; format: functional, cell-based; procedure, shortened: as §2
LNCaP [33] = experiment: Cytotoxicity against human LNCAP cells expressing IL6 and pSTAT3 assessed as inhibition of cell viability at 3 uM after 72 hrs by WST-1 proliferation assay; format: functional, cell-based; procedure, shortened: as §2
PC-3 [34] = experiment: Antiproliferative activity against human PC3 cells at 3 uM after 72 hrs by WST-1 proliferation assay; format: functional, cell-based; procedure, shortened: as §2
PC-3 [35] = experiment: Cytotoxicity against human PC3 cells assessed as inhibition of cell viability at 3 uM after 72 hrs by WST-1 proliferation assay; format: functional, cell-based; procedure, shortened: as §2
LNCaP [36] = experiment: Antiproliferative activity against human LNCAP cells at 3 uM after 72 hrs by WST-1 proliferation assay; format: functional, cell-based; procedure, shortened: as §2
LNCaP [37] = experiment: Cytotoxicity against human LNCAP cells assessed as inhibition of cell viability at 3 uM after 72 hrs by WST-1 proliferation assay; format: functional, cell-based; procedure, shortened: as §2
Hepatocyte = experiment: Drug level in mouse hepatocytes treated with 3-beta-(N-Acetyl-L-cysteine methyl ester)-2a-beta,3-dihydrogaliellalactone measured after 2 hrs by UPLC-MS analysis; format: ADME, cell-based
Procedure, shortened: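 Cryopreserved mouse hepatocytes in Celsis InVitro HI medium, pH 7.4, 37 °C, with 10 µM initial compound from DMSO stock. Sampled at 0 and 120 min, quenched with an equal volume of acetonitrile, analysed by UPLC/Q-TOF-MS. Viability checked by Trypan blue.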

[38] = Stability of compound assessed as compound disappearance measured after 2 hrs by LC-MS/MS analysis; format: physicochemical
[39] = Half life in mouse plasma by LC-MS/MS analysis; format: ADME, cell-free

half-life at 10 µM [1]: 0.367 h
half-life at 10 µM [3]: > 2.5 h
Cmax (Mus musculus [4]): 788 ng/mL
Tmax (Mus musculus [5]): 0.5 h
t1/2(app) (Mus musculus [6]): 4.63 h
AUCt (Mus musculus [7]): 85 µg/mL/min
AUC (Mus musculus [8]): 102 µg/mL/min
Structure (SMILES): COC(=O)[C@@H](N)CS[C@H]1C2C(=O)O[C@@H]3CC[C@H](C[C@@H]1C)[C@]23O (stereo partly specified)
IC50 [2]: 4.51 µM

half-life at 10 µM [1]: > 2.5 h
Structure (SMILES): C[C@H]1C[C@H]2CC[C@H]3OC(=O)C([C@@H]1SCCS(=O)(=O)O)[C@@]23O (stereo partly specified)
IC50 [2]: 11.4 µM

half-life at 10 µM [1]: 0.233 h
half-life at 10 µM [3]: > 2.5 h
Structure (SMILES): C[C@H]1C[C@H]2CC[C@H]3OC(=O)C([C@@H]1SC[C@H](N)C(=O)O)[C@@]23O (stereo partly specified)
IC50 [2]: 2.66 µM

half-life at 10 µM [1]: 1.1 h
Cmax (Mus musculus [4]): 949 ng/mL
Tmax (Mus musculus [5]): 0.5 h
t1/2(app) (Mus musculus [6]): 2.15 h
AUCt (Mus musculus [7]): 97 µg/mL/min
AUC (Mus musculus [8]): 101 µg/mL/min
Structure (SMILES): COC(=O)[C@H](CS[C@H]1C2C(=O)O[C@@H]3CC[C@H](C[C@@H]1C)[C@]23O)NC(=O)[C@@H](N)C(C)C (stereo partly specified)

solubility [9]: 143 µM (≈ 27.8 µg/mL)
half-life at 10 µM [1]: > 9.8 h
half-life at 5 µM [10]: 1.23 h
Papp A→B at 2 h, 20 µM [11]: 65.9 ×10⁻⁶ cm/s
Ratio [12]: 2
Drug metabolism [13]: metabolite_detected
metabolised at 2 h [14]: 45%
half-life [15]: 1.48 h
AUCt (Mus musculus [16]): 5 µg/mL/min
AUC (Mus musculus [17]): 6 µg/mL/min
Cmax [18]: 2960 ng/mL
Tmax [19]: 5 min
half-life [20]: 2.17 h
clearance [21]: 7.3 mL/min/kg
Vd [22]: 1.4 L/kg
AUCt (Mus musculus [23]): 159 µg/mL/min
AUC (Mus musculus [24]): 171 µg/mL/min
Cmax [25]: 5520 ng/mL
Tmax [26]: 5 min
half-life [27]: 2.4 h
AUCt (Mus musculus [28]): 351 µg/mL/min
AUC (Mus musculus [29]): 372 µg/mL/min
Drug metabolism (Hepatocyte): metabolite_detected
Stability [38]: Stable
half-life [39]: 1.23 h
Structure (SMILES): C[C@@H]1C=C2C(=O)O[C@@H]3CC[C@H](C1)[C@]23O
Activity (DU-145 [30]): Active
inhibition (DU-145 [31]): Active
Activity (LNCaP [32]): Active
inhibition (LNCaP [33]): Active
Activity (PC-3 [34]): inactive
inhibition (PC-3 [35]): inactive
Activity (LNCaP [36]): inactive
inhibition (LNCaP [37]): inactive
IC50 [2]: 3.02 µM

Cmax (Mus musculus [4]): 478 ng/mL
Tmax (Mus musculus [5]): 0.25 h
t1/2(app) (Mus musculus [6]): 3.17 h
AUCt (Mus musculus [7]): 36 µg/mL/min
AUC (Mus musculus [8]): 41 µg/mL/min
Structure (SMILES): C[C@H]1C[C@H]2CC[C@H]3OC(=O)C([C@@H]1Sc1ccccc1)[C@@]23O (stereo partly specified)

half-life at 10 µM [1]: > 2.5 h
Cmax (Mus musculus [4]): 303 ng/mL
Tmax (Mus musculus [5]): 0.5 h
t1/2(app) (Mus musculus [6]): 4.23 h
AUCt (Mus musculus [7]): 15 µg/mL/min
AUC (Mus musculus [8]): 21 µg/mL/min
Structure (SMILES): COC(=O)[C@H](CS[C@H]1C2C(=O)O[C@@H]3CC[C@H](C[C@@H]1C)[C@]23O)NC(=O)C(C)C (stereo partly specified)

half-life at 10 µM [1]: > 2.5 h
Structure (SMILES): C[C@H]1C[C@H]2CC[C@H]3OC(=O)C([C@@H]1SC[C@H](NC(=O)CC[C@H](N)C(=O)O)C(=O)NCC(=O)O)[C@@]23O (stereo partly specified)
IC50 [2]: 6.14 µM
